Here are results for 19 molecules from ChEMBL document CHEMBL1136045, “Synthesis, in vitro receptor binding, and in vivo evaluation of fluorescein and carbocyanine peptide-based optical contrast agents” (J Med Chem, 2002).

Broadly, the IC50 is the concentration at which inhibition is half-maximal. Low values mean inhibition by little substance, high ones a need for much substance.

Sequence of Gastrin-releasing peptide receptor (P52500 whole entry): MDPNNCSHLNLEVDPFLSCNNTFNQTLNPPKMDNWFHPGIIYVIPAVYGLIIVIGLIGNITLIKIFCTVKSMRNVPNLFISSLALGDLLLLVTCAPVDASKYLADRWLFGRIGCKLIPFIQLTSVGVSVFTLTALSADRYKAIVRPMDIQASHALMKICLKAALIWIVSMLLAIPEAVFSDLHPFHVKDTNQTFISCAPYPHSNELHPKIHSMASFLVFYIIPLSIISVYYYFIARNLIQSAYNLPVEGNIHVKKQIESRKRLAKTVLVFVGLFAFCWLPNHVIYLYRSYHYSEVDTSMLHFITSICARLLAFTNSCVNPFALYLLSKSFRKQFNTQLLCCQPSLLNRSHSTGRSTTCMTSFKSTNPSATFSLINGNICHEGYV

The assay deals with Gastrin-releasing peptide receptor (Rattus norvegicus, UniProt P52500). The assay is described as follows: In vitro binding affinity of [111In]DTPA-[Y4]-bombesin to bombesin receptor in the rat pancreatic acinar cell line, AR42J. In short, it runs like this:
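Competition binding on AR42-J rat pancreatic acinar cell membranes (~50 μg/well) with the tracer [111In]-DTPA-[P1,Y4]-bombesin and increasing concentrations of cold competitor. Buffer was 50 mM Tris-HCl pH 7.4, 5 mM MgCl2, 0.2 mg/mL BSA. Incubation 90 min at room temperature, then filtration and washing. Bound radioactivity was gamma-counted, and IC50 came from a four-parameter fit.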
Take `CSCC[C@H](NC(=O)[C@H](CC(C)C)NC(=O)[C@H](Cc1c[nH]cn1)NC(=O)CNC(=O)[C@@H](NC(=O)[C@H](C)NC(=O)[C@H](Cc1c[nH]c2ccccc12)NC(=O)[C@H](CCC(N)=O)NC(=O)[C@H](CC(N)=O)NC(=O)CNC(=O)[C@H](Cc1ccc(O)cc1)NC(=O)[C@H](CCCN=C(N)N)NC(=O)[C@H](CCC(N)=O)NC(=O)[C@@H]1CCCN1C(=O)CN(CCN(CCN(CC(=O)O)CC(=O)O)CC(=O)O)CC(=O)O)C(C)C)C(N)=O`: the IC50 was 4.7 nM. That is a single-digit nanomolar value. For the molecule `CSCC[C@H](NC(=O)[C@H](CC(C)C)NC(=O)[C@H](Cc1c[nH]cn1)NC(=O)CNC(=O)[C@@H](NC(=O)[C@H](C)NC(=O)[C@H](Cc1c[nH]c2ccccc12)NC(=O)[C@H](CCC(N)=O)NC(=O)CNC(=O)[C@H](CO)NC(=O)CNC(=O)[C@@H](N)CCCCNC(=S)Nc1ccc2c(c1)C(=O)OC21c2ccc(O)cc2Oc2cc(O)ccc21)C(C)C)C(N)=O`, the IC50 came out at 9.6 nM. This IC50 is about 2-fold higher than that of the molecule before. The molecule `CSCC[C@H](NC(=O)[C@H](CC(C)C)NC(=O)[C@H](Cc1c[nH]cn1)NC(=O)CNC(=O)[C@@H](NC(=O)[C@H](C)NC(=O)[C@H](Cc1c[nH]c2ccccc12)NC(=O)[C@H](CCC(N)=O)NC(=O)[C@H](CCCCN)NC(=S)Nc1ccc2c(c1)C(=O)OC21c2ccc(O)cc2Oc2cc(O)ccc21)C(C)C)C(N)=O` showed an IC50 of 5.8 nM. The molecule `CSCC[C@H](NC(=O)[C@H](CC(C)C)NC(=O)[C@H](Cc1c[nH]cn1)NC(=O)CNC(=O)[C@@H](NC(=O)[C@H](C)NC(=O)[C@H](Cc1c[nH]c2ccccc12)NC(=O)[C@H](CCC(N)=O)NC(=O)[C@@H](N)CCCCNC(=O)CN(CCN(CCN(CC(=O)O)CC(=O)O)CC(=O)O)CC(=O)O)C(C)C)C(N)=O` displayed an IC50 of 4.8 nM. In turn, `CSCC[C@H](NC(=O)[C@H](CC(C)C)NC(=O)[C@H](Cc1c[nH]cn1)NC(=O)CNC(=O)[C@@H](NC(=O)[C@H](C)NC(=O)[C@H](Cc1c[nH]c2ccccc12)NC(=O)[C@H](CCC(N)=O)NC(=O)[C@H](CCCCN)NC(=O)CN(CCN(CCN(CC(=O)O)CC(=O)O)CC(=O)O)CC(=O)O)C(C)C)C(N)=O` registered an IC50 of 410 nM. `CSCC[C@H](NC(=O)[C@H](CC(C)C)NC(=O)[C@H](Cc1c[nH]cn1)NC(=O)CNC(=O)[C@@H](NC(=O)[C@H](C)NC(=O)[C@H](Cc1c[nH]c2ccccc12)NC(=O)[C@H](CCC(N)=O)NC(=S)Nc1ccc2c(c1)C(=O)OC21c2ccc(O)cc2Oc2cc(O)ccc21)C(C)C)C(N)=O` displayed an IC50 of 3.2 nM. Compared with the last molecule, the IC50 is about 130-fold lower.

`CSCC[C@H](NC(=O)[C@H](CC(C)C)NC(=O)[C@H](Cc1c[nH]cn1)NC(=O)CNC(=O)[C@@H](NC(=O)[C@H](C)NC(=O)[C@H](Cc1c[nH]c2ccccc12)NC(=O)[C@H](CCC(N)=O)NC(=O)[C@@H](N)CCCCNC(=S)Nc1ccc2c(c1)C(=O)OC21c2ccc(O)cc2Oc2cc(O)ccc21)C(C)C)C(N)=O` yielded an IC50 of 5.7 nM. For the molecule `CSCC[C@H](NC(=O)[C@H](CC(C)C)NC(=O)[C@H](Cc1c[nH]cn1)NC(=O)CNC(=O)[C@@H](NC(=O)[C@H](C)NC(=O)[C@H](Cc1c[nH]c2ccccc12)NC(=O)[C@H](CCC(N)=O)NC(=O)CNC(=O)[C@H](CO)NC(=O)CNC(=O)[C@@H](N)CCCCN)C(C)C)C(N)=O`, the IC50 turned out to be 4.8 nM.

`CSCC[C@H](NC(=O)[C@H](CC(C)C)NC(=O)[C@H](Cc1c[nH]cn1)NC(=O)CNC(=O)[C@@H](NC(=O)[C@H](C)NC(=O)[C@H](Cc1c[nH]c2ccccc12)NC(=O)[C@H](CCC(N)=O)NC(=O)CNC(=O)[C@H](CO)NC(=O)CNC(=O)[C@H](CCCCN)NC(=S)Nc1ccc2c(c1)C(=O)OC21c2ccc(O)cc2Oc2cc(O)ccc21)C(C)C)C(N)=O`: the IC50 was 15.6 nM. `CSCC[C@H](NC(=O)[C@H](CC(C)C)NC(=O)[C@H](Cc1c[nH]cn1)NC(=O)CNC(=O)[C@@H](NC(=O)[C@H](C)NC(=O)[C@H](Cc1c[nH]c2ccccc12)NC(=O)[C@H](CCC(N)=O)NC(=O)CNC(=O)[C@H](CO)NC(=O)CNC(=S)Nc1ccc2c(c1)C(=O)OC21c2ccc(O)cc2Oc2cc(O)ccc21)C(C)C)C(N)=O` showed an IC50 of 9.2 nM. Under `CSCC[C@H](NC(=O)[C@H](CC(C)C)NC(=O)[C@H](Cc1cnc[nH]1)NC(=O)CNC(=O)[C@@H](NC(=O)[C@H](C)NC(=O)[C@H](Cc1c[nH]c2ccccc12)NC(=O)[C@@H](N)CCC(N)=O)C(C)C)C(N)=O` stands 28.3 nM. On to `CSCC[C@H](NC(=O)[C@H](CC(C)C)NC(=O)[C@H](Cc1c[nH]cn1)NC(=O)CNC(=O)[C@@H](NC(=O)[C@H](C)NC(=O)[C@H](Cc1c[nH]c2ccccc12)NC(=O)[C@H](CCC(N)=O)NC(=O)CNC(=O)[C@H](CO)NC(=O)CN)C(C)C)C(N)=O`, for which the IC50 worked out at 7.6 nM. Under `CSCC[C@H](NC(=O)[C@H](CC(C)C)NC(=O)[C@H](Cc1c[nH]cn1)NC(=O)CNC(=O)[C@@H](NC(=O)[C@H](C)NC(=O)[C@H](Cc1c[nH]c2ccccc12)NC(=O)[C@H](CCC(N)=O)NC(=O)[C@@H](N)CCCCN)C(C)C)C(N)=O` stands 10.5 nM; under `CSCC[C@H](NC(=O)[C@H](CC(C)C)NC(=O)[C@H](Cc1c[nH]cn1)NC(=O)CNC(=O)[C@@H](NC(=O)[C@H](C)NC(=O)[C@H](Cc1c[nH]c2ccccc12)NC(=O)[C@H](CCC(N)=O)NC(=O)CNC(=O)[C@H](CO)NC(=O)CNC(=O)[C@H](CCCCNC(=S)Nc1ccc2c(c1)C(=O)OC21c2ccc(O)cc2Oc2cc(O)ccc21)NC(=S)Nc1ccc2c(c1)C(=O)OC21c2ccc(O)cc2Oc2cc(O)ccc21)C(C)C)C(N)=O`, 20.5 nM; under `CSCC[C@H](NC(=O)[C@H](CC(C)C)NC(=O)[C@H](Cc1c[nH]cn1)NC(=O)CNC(=O)[C@@H](NC(=O)[C@H](C)NC(=O)[C@H](Cc1c[nH]c2ccccc12)NC(=O)[C@H](CCC(N)=O)NC(=O)[C@H](CCCCNC(=O)CN(CCN(CCN(CC(=O)O)CC(=O)O)CC(=O)O)CC(=O)O)NC(=O)CN(CCN(CCN(CC(=O)O)CC(=O)O)CC(=O)O)CC(=O)O)C(C)C)C(N)=O`, 240 nM. Turning to `CSCC[C@H](NC(=O)[C@H](CC(C)C)NC(=O)[C@H](Cc1c[nH]cn1)NC(=O)CNC(=O)[C@@H](NC(=O)[C@H](C)NC(=O)[C@H](Cc1c[nH]c2ccccc12)NC(=O)[C@H](CCC(N)=O)NC(=O)[C@H](CCCCNC(=O)CN(CCN(CCN(CC(=O)O)CC(=O)O)CC(=O)O)CC(=O)O)NC(=S)Nc1ccc2c(c1)C(=O)OC21c2ccc(O)cc2Oc2cc(O)ccc21)C(C)C)C(N)=O`, the IC50 was found to be 20 nM. Under `CSCC[C@H](NC(=O)[C@H](CC(C)C)NC(=O)[C@H](Cc1c[nH]cn1)NC(=O)CNC(=O)[C@@H](NC(=O)[C@H](C)NC(=O)[C@H](Cc1c[nH]c2ccccc12)NC(=O)[C@H](CCC(N)=O)NC(=O)[C@H](CCCCNC(=S)Nc1ccc2c(c1)C(=O)OC21c2ccc(O)cc2Oc2cc(O)ccc21)NC(=O)CN(CCN(CCN(CC(=O)O)CC(=O)O)CC(=O)O)CC(=O)O)C(C)C)C(N)=O` stands 276 nM; under `CSCC[C@H](NC(=O)[C@H](CC(C)C)NC(=O)[C@H](Cc1c[nH]cn1)NC(=O)CNC(=O)[C@@H](NC(=O)[C@H](C)NC(=O)[C@H](Cc1c[nH]c2ccccc12)NC(=O)[C@H](CCC(N)=O)NC(=O)[C@H](CCCCNC(=S)Nc1ccc2c(c1)C(=O)OC21c2ccc(O)cc2Oc2cc(O)ccc21)NC(=S)Nc1ccc2c(c1)C(=O)OC21c2ccc(O)cc2Oc2cc(O)ccc21)C(C)C)C(N)=O`, 9.5 nM; under `CSCC[C@H](NC(=O)[C@H](CC(C)C)NC(=O)[C@H](Cc1c[nH]cn1)NC(=O)CNC(=O)[C@@H](NC(=O)[C@H](C)NC(=O)[C@H](Cc1c[nH]c2ccccc12)NC(=O)[C@H](CCC(N)=O)NC(=O)[C@H](CCCCNC(=O)CN1CCN(CC(=O)O)CCN(CC(=O)O)CCN(CC(=O)O)CC1)NC(=S)Nc1ccc2c(c1)C(=O)OC21c2ccc(O)cc2Oc2cc(O)ccc21)C(C)C)C(N)=O`, 15 nM.
